High-throughput results as filed in PubChem BioAssay.
An excerpt weighted towards active compounds, which were near 2.4% of everything screened.
Rin1-Abl PPI inh – human Rin1-Abl interaction inhibition; P00519+Q13671; inhibition, % at 7.35 µM; TR-FRET Rin1/Abl binding, biochemical; actives 0.4% (n = 360,000); in the data active = inhibition above about 5%, passing the limit was not always enough
Neddylation inh – blocks human cullin neddylation; TR-FRET cullin neddylation, biochemical; P61081+Q13564; inhibition, % at 25 µM; AID 651699; actives 0.58% (n = 360,000); in the data active = inhibition above about 36%
Rpn11 block – inhibitors of human proteasome Rpn11. O00487. human 26S proteasome, Ub4-pepOG fluorescence polarization; 20S core pre-blocked with epoxomicin. inhibition, % at 20 µM. actives 0.59% (n = 360,000);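 active = inhibition at 20 µM, scaled to each plate's controls, above about 33%, limit read from the data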
CSN inh – inhibitors of human CSN-mediated cullin deneddylation | Q92905 | Purified CSN, SCF-Nedd8-OG deneddylation, fluorescence polarization | inhibition, % at 12.5 µM | actives 0.38% (n = 360,000);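 active = pattern-corrected inhibition above about 35%, with an unprinted fluorescence ratio check between 0.5 and 1.5, limit read from the data, passing the limit was not always enough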;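 also: 0% = enzyme with substrate and 100% = substrate without enzyme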
Target sequence (Q92905 whole entry, looked up, one chain of several): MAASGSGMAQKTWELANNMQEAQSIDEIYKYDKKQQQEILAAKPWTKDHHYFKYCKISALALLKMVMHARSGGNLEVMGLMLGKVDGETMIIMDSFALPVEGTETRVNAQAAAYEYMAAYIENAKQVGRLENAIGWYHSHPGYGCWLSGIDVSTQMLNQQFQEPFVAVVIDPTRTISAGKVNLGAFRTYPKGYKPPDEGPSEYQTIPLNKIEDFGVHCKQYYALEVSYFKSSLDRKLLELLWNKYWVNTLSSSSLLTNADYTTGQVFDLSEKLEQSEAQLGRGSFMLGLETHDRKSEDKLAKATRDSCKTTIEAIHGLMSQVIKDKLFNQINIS
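Detection – fluorescence polarization · System – HEK293T-derived human Csn5 enzyme · Controls – substrate-only high control, full reaction low control · Timing – 90 min, room temperature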
HNF4A DNA FP – change in binding of human HNF4 alpha to DNA; P41235; HNF4a-FITC DNA binding, fluorescence polarization, 1 h; activity change, % at 10 µM; actives 0.3% (n = 360,000); AID 1224865; in the data active = activity change above about 30%, passing the limit was not always enough
TPT1 inh – inhibitors of Candida albicans tRNA 2'-phosphotransferase TPT1 | actives 0.81% (n = 300,000) | inhibition, % at 5 µM | recombinant caTPT1, FP RNA substrate dephosphorylation | AID 1962;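 active = inhibition above the mean of all tested compounds plus 3 SD, set per screening campaign, cut at about 24% in these data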;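 also: plate controls were DMSO alone for no effect and ferristatin control at 100 nM for full effect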
An asterisk follows results filed as active.

COc1cccc(OC)c1C(=O)N1CCOCC1 was read as Rin1-Abl PPI inh 3.7, Neddylation inh 4.5, Rpn11 block -0.9, CSN inh 0.8, HNF4A DNA FP 33.5* and TPT1 inh -0.5.
For COc1ccc(NC(=S)Nc2ccc3nc(C)c(C)nc3c2)cc1 the results were Rin1-Abl PPI inh -1.0, Neddylation inh -8.8, Rpn11 block 8.2, CSN inh 2.4, HNF4A DNA FP -1.3 and TPT1 inh -1.2.
For CC(C)CN1C(=O)c2ccc(NC(=O)c3ccco3)cc2C1=O the results were Rin1-Abl PPI inh 1.9, Neddylation inh 30.0, Rpn11 block -3.3, CSN inh -0.6, HNF4A DNA FP 6.1 and TPT1 inh 0.2.
For O=C(NC(C(=O)c1ccccc1)c1ccccc1)c1ccccc1 (configuration not stated) the results were Rin1-Abl PPI inh 4.2, Neddylation inh 0.6, Rpn11 block -2.0, CSN inh 3.2 and HNF4A DNA FP -0.2.
COC(=O)c1ccc(NC(=O)CCn2c(=O)oc3ccccc32)cc1 was read as Rin1-Abl PPI inh 1.2, Neddylation inh -0.9, Rpn11 block 2.9, CSN inh 1.7, HNF4A DNA FP 0.1 and TPT1 inh 0.3.
For N#C/C(=C/C1=C(N2CCOCC2)C(=C/c2ccccc2)/CC1)C(=O)Nc1ccccc1F the results were Rin1-Abl PPI inh 4.8, Neddylation inh -46.1, CSN inh 57.6* and HNF4A DNA FP 83.5.
For CS(=O)(=O)N(CC(=O)N1CCOCC1)c1cccc(Cl)c1 the results were Rin1-Abl PPI inh 1.4, Neddylation inh -10.8, Rpn11 block -10.2, CSN inh 90.1* and HNF4A DNA FP 5.0.
Screening O=C(O)CN(CC(=O)O)CC(=O)O returned Rin1-Abl PPI inh -1.7, Neddylation inh 0.8, Rpn11 block -0.3, CSN inh -1.5 and HNF4A DNA FP 2.7.
Screening Cc1cc(=O)c2ccccc2n1CC(=O)NCc1ccccc1 returned Rin1-Abl PPI inh 1.3, Neddylation inh -3.2, Rpn11 block 5.8, CSN inh -2.2, HNF4A DNA FP 30.4* and TPT1 inh -7.7.
COc1ccc(NC(=O)N(C)C[C@H]2Oc3ncc(Br)cc3C(=O)N([C@H](C)CO)C[C@@H]2C)cc1 was read as Rin1-Abl PPI inh 1.8, Neddylation inh 5.5, Rpn11 block -0.9, CSN inh 0.6 and HNF4A DNA FP -2.3.
Cc1sc2ncn(CC(=O)NCCCN3CC(C)CC(C)C3)c(=O)c2c1S(=O)(=O)N1CC(C)CC(C)C1 (configuration not stated) was read as Rin1-Abl PPI inh -2.4, Neddylation inh -98.8, Rpn11 block -5.6, CSN inh 4.1, HNF4A DNA FP 1.8 and TPT1 inh 0.2.
CS(=O)(=O)Nc1cccc(C2=NN(S(C)(=O)=O)C(c3ccc4c(c3)OCO4)C2)c1 (configuration not stated) was read as Rin1-Abl PPI inh -2.4, Neddylation inh 0.8, Rpn11 block 0.7, CSN inh -3.6, HNF4A DNA FP 36.3* and TPT1 inh 2.8.
CN=c1scc(-c2cccs2)n1/N=C/c1ccccc1O was read as Rin1-Abl PPI inh 1.8, Neddylation inh 19.8, Rpn11 block 1.7, CSN inh -7.4, HNF4A DNA FP 4.4 and TPT1 inh 1.8.
`COc1ccc(NC(=O)c2cc([N+](=O)[O-])ccc2N2CCCC2)cc1` gave Rin1-Abl PPI inh 1.2, Neddylation inh -26.8, Rpn11 block 1.3, CSN inh -1.6, HNF4A DNA FP 1.0 and TPT1 inh -2.4.
`Nc1ccn([C@@H]2O[C@H](CNCc3ccc(C#CCCO)cc3)[C@@H](O)[C@H]2O)c(=O)n1` gave Rin1-Abl PPI inh 0.1, Neddylation inh -1.7, Rpn11 block -1.2, CSN inh 45.0* and HNF4A DNA FP -1.6.
Screening O=C(COC(=O)C(CO)NS(=O)(=O)c1ccc(Br)cc1)Nc1ccc2c(c1)OCCO2 (configuration not stated) returned Rin1-Abl PPI inh -1.1, Neddylation inh -15.9, Rpn11 block 3.0, CSN inh -2.7 and HNF4A DNA FP 7.8.
For COc1ccc(S(=O)(=O)N2CCOCC2)cc1NC(=O)CN1C(=O)NC2(CCCC2)C1=O the results were Rin1-Abl PPI inh 1.7, Neddylation inh -9.4, Rpn11 block 5.0, CSN inh 1.6 and HNF4A DNA FP -4.4.
`Nc1nn(-c2cccc(F)n2)cc1-c1ccccc1` gave Rin1-Abl PPI inh -4.6, Neddylation inh -6.9, Rpn11 block -4.2, CSN inh 1.0 and HNF4A DNA FP 39.2*.
O=C(OCc1cc(=O)n2c(n1)sc1ccccc12)c1ccc2c(=O)n3c(nc2c1)CCC3 was read as Rin1-Abl PPI inh 4.2, Neddylation inh 22.6, Rpn11 block 8.0, CSN inh 36.1*, HNF4A DNA FP -38.6 and TPT1 inh -1.5.
For Cn1cncc1C#Cc1ccc2cc(CCCO)oc(=O)c2c1 the results were Rin1-Abl PPI inh -1.6, Neddylation inh 44.8*, Rpn11 block -6.4, CSN inh -4.0 and HNF4A DNA FP 0.8.
Screening COc1ccccc1NS(=O)(=O)c1cccc(C(=O)N/N=C/c2ccc(C)o2)c1 returned Rin1-Abl PPI inh 4.3, Neddylation inh 8.9, Rpn11 block 2.2, CSN inh 3.6, HNF4A DNA FP 2.2 and TPT1 inh -0.7.
For Cc1cccc(NC(=S)N2CCN(S(C)(=O)=O)CC2)c1 the results were Rin1-Abl PPI inh -1.8, Neddylation inh -4.3, Rpn11 block 3.7, CSN inh -4.7, HNF4A DNA FP 1.9 and TPT1 inh -0.1.
For O=C(Nc1ncc(Cc2ccc(SC(F)F)cc2)s1)c1ccc(OC(F)F)cc1 the results were Rin1-Abl PPI inh -9.8, Neddylation inh -94.4, Rpn11 block 9.0, CSN inh -0.4, HNF4A DNA FP -0.9 and TPT1 inh -0.3.
For CCCOC(=O)c1ccc(NC(=O)CCOc2ccccc2)cc1 the results were Rin1-Abl PPI inh 1.2, Neddylation inh -9.5, Rpn11 block -3.3, CSN inh -7.0, HNF4A DNA FP -4.7 and TPT1 inh -1.5.
For COc1cc(C2C(C(=O)/C=C/c3ccccc3)=C(O)C(=O)N2c2ccccn2)ccc1O (configuration not stated) the results were Rin1-Abl PPI inh -1.2, Neddylation inh -38.4, CSN inh 66.0, HNF4A DNA FP 39.6* and TPT1 inh 8.4.
CCOC(=O)C1=C(C)N=c2s/c(=C\c3ccc(OC(C)=O)cc3)c(=O)n2C1/C=C/c1ccccc1 (configuration not stated) was read as Rin1-Abl PPI inh -0.4, Neddylation inh -11.2, Rpn11 block 6.5, CSN inh 1.9, HNF4A DNA FP 36.5* and TPT1 inh 2.3.
